# The list is not random: actives were taken first. Their share in the collection is about 3.7%.
# KCNQ1 inh – inhibitors of human KCNQ1 potassium channel; B-score at 10 µM; CHO-K1 KCNQ1, FluxOR thallium flux fluorescence; stronger effect = higher value; actives 1.3% (n = 310,000);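 active = compounds whose thallium flux B-score, printed positive for inhibition, exceeds three library SD while starting fluorescence stays within three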;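 also: channel opened by potassium depolarization with thallium stimulus after 20 min compound exposure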
# KCNQ1 pot – potentiators or activators of human KCNQ1 potassium channel; actives 0.35% (n = 310,000); B-score at 10 µM; AID 2648; CHO-K1 KCNQ1, thallium flux FluxOR fluorescence; stronger effect = higher value; P51787;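 active = fluorescence ratio B-score, a plate-corrected score, at least three library SD, with initial intensity B-score within 5 SD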
#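 Test system: CHO-K1 cells stably expressing KCNQ1 / Medium: assay buffer / Also added: depolarizing K+/Tl+ stimulus, K2SO4 and Tl2SO4 each 12.5 mM in 5x stock / Incubation: 90 min dye loading and 20 min compound exposure, both at room temperature / Signal: thallium influx via FluxOR fluorescence, kinetic imaging / Evaluation: B score of baseline-normalized fluorescence ratio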
# hERG rescue – shields human hERG channel from block by proarrhythmic agents. activation (rescue from dofetilide block), less the hit threshold, % at 10 µM. CHO-hERG, FluxOR thallium flux, dofetilide IC70 present. actives 0.51% (n = 310,000);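 active = activation above the mean of controls blocked by dofetilide plus 5 SD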;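 also: thallium influx through hERG after potassium depolarization seen as dye fluorescence rise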
# Kir21 inh – blocks the mouse Kir2.1 inward-rectifier potassium channel | P35561 | HEK293-Kir2.1, FluxOR thallium flux fluorescence; stronger effect = lower value | B-score at 10 µM | actives 0.85% (n = 310,000);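 active = fluorescence ratio B-score at or below minus 3 SD of library scores, with starting-brightness B-score within 2 SD, cut at about -4.2 in these data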;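 also: channel flux triggered by added potassium and thallium sulfate stimulus; B-score of peak minus minimum fluorescence over baseline after thallium stimulus; more negative B-score means stronger Kir2.1 block with less thallium influx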
# Target sequence (P35561 whole entry, looked up): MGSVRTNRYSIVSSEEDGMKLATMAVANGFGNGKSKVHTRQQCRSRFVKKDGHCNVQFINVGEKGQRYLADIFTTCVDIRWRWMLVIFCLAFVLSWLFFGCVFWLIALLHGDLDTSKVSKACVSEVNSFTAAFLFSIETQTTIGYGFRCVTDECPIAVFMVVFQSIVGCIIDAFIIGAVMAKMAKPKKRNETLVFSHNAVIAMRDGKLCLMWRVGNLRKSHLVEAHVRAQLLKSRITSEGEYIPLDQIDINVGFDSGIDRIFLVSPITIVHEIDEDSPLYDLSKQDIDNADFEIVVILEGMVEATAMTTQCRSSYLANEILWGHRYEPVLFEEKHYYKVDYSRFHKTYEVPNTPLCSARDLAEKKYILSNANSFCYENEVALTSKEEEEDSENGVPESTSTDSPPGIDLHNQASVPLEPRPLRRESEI
# KCNK9 inh – inhibitors of human KCNK9 two-pore domain potassium channel; actives 1.2% (n = 310,000); B-score at 10 µM; Q9NPC2; HEK293 KCNK9, FluxOR thallium flux fluorescence; stronger effect = lower value; AID 488922;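 active = ratio B-score over 3 SD below the library mean, with starting fluorescence within 5 SD of its mean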;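 also: negative B-score means less thallium flux so channel inhibition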
# KCNK3 inh – human KCNK3 channel inhibition, primary screen; B-score at 10 µM; actives 0.84% (n = 340,000); CHO-KCNK3 thallium flux, FluxOR fluorescence; stronger effect = lower value;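 active = B-score under library mean minus 4 SD, starting fluorescence ratio at most library mean plus 5 SD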;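 also: more negative B-score means stronger inhibition of thallium flux through KCNK3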
# KCNK9 block conf – confirmation of human KCNK9 potassium channel inhibitors; inhibition, % at 10 µM; HEK293 KCNK9 cells, FluxOR thallium flux fluorescence; actives 43% (n = 4,900); shares compounds with KCNK9 inh; AID 492992;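 active = thallium signal inhibited by more than 5 SD of the compound-free buffer control wells, on both duplicate plates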;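 also: 0% = assay buffer control wells without compound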
# Kir2-1 spec – tests whether KCNK9 modulators also affect mouse Kir2.1 | shares compounds with KCNK9 inh | Kir2.1 cells, FluxOR thallium flux fluorescence | inhibition, % at 10 µM | actives 4% (n = 4,900);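 active = thallium signal drop more than 5 SD beyond the mean of the no-compound control wells, seen in both duplicate plates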;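 also: signal is fluorescence rise after thallium addition divided by baseline fluorescence; plate controls were assay buffer only for no effect and full block by chlorpromazine control for full effect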
# KCNK9 uninduced – non-induced cell nonspecific activity of KCNK9 modulators; AID 492997; inhibition, % at 10 µM; actives 40% (n = 4,900); shares compounds with KCNK9 inh; non-induced KCNK9-HEK293, FluxOR thallium flux;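 active = thallium signal drop beyond 5 SD of the untreated control mean, on both duplicate plates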;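 also: plate controls were buffer only IC0 wells for no effect and SID17386958 at its maximal inhibitory level for full effect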
# KCNK3 inh conf – confirmation of human KCNK3 two-pore domain potassium channel inhibitors; shares compounds with KCNK3 inh; CHO-KCNK3 thallium flux, FluxOR fluorescence; 0% buffer, 100% carvedilol maximal block; ratio percent of control, % at 10 µM; actives 99% (n = 2,400); AID 651638;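 active = ratio percent of control, averaged over triplicates, above buffer control mean plus 5 SD, cut at about 64% in these data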;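 also: ratio is the fluorescence rise from min to max over baseline after thallium stimulus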
# KCNK3 uninduced – counter-screen for KCNK3 inhibitors: effect in non-induced cells; shares compounds with KCNK3 inh; non-induced KCNK3 parental cells, FluxOR thallium flux; stronger effect = lower value; thallium flux ratio (lower = more inhibition) at 10 µM; actives 40% (n = 2,400); AID 651747;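 active = thallium flux ratio, averaged over three wells, more than 5 SD below the buffer control mean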;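 also: host cells are CHO cells without KCNK3 induction; ratio is peak minus trough fluorescence over baseline then normalized to buffer controls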
# * = called active by the depositor; i = inactive; . = no result shown.
SMILES,KCNQ1 inh,KCNQ1 pot,hERG rescue,Kir21 inh,KCNK9 inh,KCNK3 inh,KCNK9 block conf,Kir2-1 spec,KCNK9 uninduced,KCNK3 inh conf,KCNK3 uninduced
CCCCCCCCCCOC(=O)Cn1c(COc2cccc(C)c2)[n+](C)c2ccccc21,i,i,-13,-13*,-14*,-10*,64%*,64%*,i,100*,i
Cc1cccc(Oc2cc(NC(=O)c3ccccc3)cc([N+](=O)[O-])c2)c1,6*,i,-19,-0.96,-12*,-12*,64%*,i,39%*,133*,0.15*
CCN(CC)N=Nc1ccc(S(=O)(=O)Nc2nc(C)cc(C)n2)cc1,i,i,-7,0.83,i,i,.,.,.,.,.
Cc1sc(NC(=O)c2ccco2)c(CN2CCN(c3ccc(F)cc3)CC2)c1C,i,i,-11,-0.96,-15*,-10*,i,i,29%*,110*,0.15*
Cc1ccccc1CN(C)C(C)C(=O)Nc1ccccc1F (stereo not given),i,i,-10,0.14,-14*,-11*,58%*,i,44%*,114*,i
COc1cc(OC)c(OC)cc1CN1CCN(c2ccc(F)cc2)CC1,i,i,-9,-0.42,i,i,i,i,i,.,.
CCOC(=O)C1CCN(c2ncnc3c2[nH]c2cccc(OC)c23)CC1,i,i,-9,2.4,i,i,.,.,.,.,.
Cc1cc(C(=O)OC(C)C(=O)N2CCc3ccccc32)ccc1[N+](=O)[O-] (stereo not given),i,i,-11,0.78,i,i,i,i,i,.,.
O=c1/c(=C\c2ccc(O)cc2)sc2n1C(c1ccccc1)C(c1ccccc1)=NN=2 (stereo not given),i,i,-20,-0.44,-13*,i,56%*,i,52%*,132*,0.15*
C=CCN1C(=O)c2ccccc2NC1c1ccc(Br)s1 (stereo not given),i,i,-13,-3.8,-9.2*,i,38%*,i,30%*,107*,i
COc1ccc(NC(=O)CN(C)C(=O)c2cc(C)on2)cc1,i,i,-4,-1.7,i,i,.,.,.,.,.
O=C(O)c1ccc(N2C(=O)CC(N3C(=O)/C(=C/c4ccc(Cl)cc4)SC3=S)C2=O)cc1 (stereo not given),i,i,-9,0.58,i,i,i,i,i,.,.
CCc1ccc(-c2cc(C)no2)cc1S(=O)(=O)N1CCOc2ccccc21,i,i,-15,-0.5,-12*,-15*,38%*,i,42%*,125*,0.14*
Nc1c(C(=O)Nc2nccs2)sc2nc(-c3cccs3)cc(C(F)(F)F)c12,i,i,1,0.01,i,i,.,.,.,.,.
C=CCOc1c(CCC)cc(CCC)cc1C(N)=O,i,i,-13,-2.8,-9.4*,-9.8*,60%*,i,32%*,119*,0.15*
N#CCC(=O)Nc1ccc(C(=O)OCc2ccccc2Oc2ccccc2)cc1,i,i,-14,1.2,-11*,-10*,58%*,i,25%*,115*,0.15*
CCOc1cc(-c2nc(-c3ccccc3)c(-c3cc([N+](=O)[O-])ccc3C)[nH]2)ccc1O,7*,i,-16,1.4,-12*,-9.6*,56%*,i,i,124*,0.12*
COc1ccc2c(c1)CCC/C2=N/OC(=O)c1ccccc1OC,i,i,-10,0.37,-12*,i,62%*,i,i,.,.
Cc1ccc(C)c(NS(=O)(=O)c2cc(C(=O)Nc3ccccc3-c3ccccc3)ccc2C)c1,i,i,-12,0.35,-12*,-9.9*,42%*,i,42%*,.,.
Clc1ccc(OCCSc2ncccn2)c2ccccc12,i,i,-16,-0.71,-8.4*,i,i,i,50%*,106*,i
Cc1nc(C(C)NC(=O)c2cc(COc3ccc(C)c(C)c3)on2)c(C)s1 (stereo not given),i,i,-8,-0.51,i,i,i,i,i,.,.
Cc1ccc(C(C)C)c(OCCN2CCc3ccccc3C2)c1,i,i,0,-3.1,i,-9.7*,i,i,i,127*,i
CCn1c(COc2ccccc2OC)nnc1SCC(=O)NC1CCCC1,i,i,-9,0.41,i,i,.,.,.,.,.
S=c1[nH]nc(CNc2cccc(Cl)c2)o1,i,i,-9,-0.74,i,i,.,.,.,.,.
CCC(=O)N(CCC(c1ccco1)c1ccccc1OC)Cc1cccs1 (stereo not given),i,i,-20,-2.9,-12*,-8.9*,56%*,i,34%*,130*,0.13*
O=C(Oc1ccc2ccccc2c1)c1cncc(Br)c1,i,i,-9,-0.93,i,i,.,.,.,.,.
Cc1ccc([N+](=O)[O-])cc1-c1[nH]c(-c2ccc(O)c(O)c2)nc1-c1ccccc1,i,i,-29,-1.3,-9*,-9.8*,40%*,i,i,111*,i
O=C(/C=C/c1cccc(C(F)(F)F)c1)Nc1cccc(C(F)(F)F)c1,9*,i,-5,0.16,i,-11*,i,i,i,107*,0.15*
CC(C)(C)CC(=O)Nc1ccccc1N1CCN(c2ccc(F)cc2)CC1,i,i,-6,0.03,-12*,-9*,73%*,i,37%*,120*,0.14*
O=C(Nc1ccccc1N1CCN(C(=O)c2ccccc2)CC1)c1ccc(Cl)cc1,i,i,-22,-0.77,-13*,-15*,37%*,i,i,113*,i

# Assay outcomes (PubChem BioAssay)
